Jurkat NFkB inh: lowers PMA/ionomycin-induced NF-kB signal in Jurkat cells. PMA/ionomycin-induced NF-kB luciferase reporter, luminescence. inhibition, % at 4 µM. hit rate 0.53% among 330,000. AID 435003; in the data active = inhibition above about 50%
APP 5UTR inh: APP translation inhibition; hit rate 0.82% among 190,000; inhibition, % at 2 µM; SH-SY5Y APP 5'UTR-luciferase reporter, luminescence;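 active = inhibition above a set limit, derived from the sample mean plus 3 SD, cut at about 45% in these data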
697 NFkB inh: lowers PMA/ionomycin-induced NF-kB signal in 697 B cells; 697 B-cell NF-kB luciferase reporter, 16 h; inhibition, % at 4 µM; hit rate 0.33% among 330,000; in the data active = inhibition above about 35%
aSyn UTR inh: MLPCN primary screen, SNCA 5' untranslated region; alpha-synuclein 5'UTR reporter, inhibitor activity; inhibition, % (tested at 7.5 µM); hit rate 0.82% among 300,000; AID 1813; in the data active = inhibition above about 60%;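 note: H4 neuroglioblastoma cells stably carrying SNCA 5'UTR luciferase fusion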
TAG inh: inhibitors of triacylglycerol accumulation; H9c2 cells, Nile Red lipid (TAG) fluorescence; cells loaded with 200 µM oleic acid; inhibition, % at 12.5 µM; hit rate 0.66% among 230,000;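 active = pattern-corrected inhibition of lipid staining of at least 50% with the nuclear-stain viability signal not falling by more than 50%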
Hep lipid drop: modulators of hepatic lipid droplet formation. AML12 mouse hepatocytes, oleate lipid droplets, BODIPY imaging. inhibition, % at 6.5 µM. hit rate 0.4% among 240,000. AID 1656;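 active = lipid droplet intensity inhibited by at least 50%, with more than 500 cells counted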
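Assay system: AML12 hepatocytes (mouse); Probe or stimulus: oleic acid at 100 µM to induce lipid droplet formation; Dosing: compound at 6.5 µM only; Schedule: compound with oleate, overnight; Detection: fluorescence imaging, 20x objective, two fields per well; Measure: % inhibition of lipid droplet signal.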
Hep lipid conf: hepatic lipid droplet formation inhibition, confirmed | shares compounds with Hep lipid drop | AML12 mouse hepatocytes, BODIPY lipid droplet imaging; droplets induced with 100 µM oleic acid | inhibition, % at 5.2 µM | hit rate 65% among 870;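 active = inhibition of lipid droplet metric at least 50%, with more than 300 cells in each of four replicates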
AML12 tox img: counter-screen for cytotoxicity in AML12 mouse hepatocytes; DAPI nuclear morphology cytotoxicity imaging; stronger effect = higher value; cells fed 100 µM oleate overnight; AID 463200; hit rate 3% among 870; shares compounds with Hep lipid drop; z-score at 5 µM; in the data active = z-score above about 6.3;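 note: compound exposure lasted overnight at 37 °C before fixation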
AML12 tox ATP: confirmation of cytotoxicity in AML12 mouse hepatocytes; shares compounds with Hep lipid drop; AML12 mouse hepatocyte viability, ATP luminescence; cells loaded with 100 µM oleic acid; cytotoxicity, % at 50 µM; 530 tested, under 10 active;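 active = cytotoxicity above 50% in each of four replicates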;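 note: compound exposure lasted overnight at 37 °C before the ATP read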
Hits are given with their value. The list is not random: actives were taken first. Their share in the collection is about 1.9%.

What do the screens show for `CCOC(=O)CSc1c(-c2cccs2)[nH]c2ccccc12`?
Jurkat NFkB inh: inactive; APP 5UTR inh: inactive; 697 NFkB inh: inactive; aSyn UTR inh: inactive; Hep lipid drop: 83; Hep lipid conf: 95; AML12 tox img: inactive; AML12 tox ATP: inactive

How did OC(c1ccc(F)cc1)c1nc(-c2cncnc2)cs1 (stereo unspecified) do in these assays?
TAG inh: inactive

Results for NC(=O)c1ccccc1N/C=C/C(=O)c1cccs1 ?
Jurkat NFkB inh: inactive; 697 NFkB inh: inactive; aSyn UTR inh: inactive; Hep lipid drop: inactive

Results for CCN(C(=O)COC(=O)c1nc(Cl)ccc1Cl)C1CCS(=O)(=O)C1 (stereo unspecified) ?
Jurkat NFkB inh: inactive; 697 NFkB inh: inactive; aSyn UTR inh: inactive; TAG inh: inactive

Results for Cc1ccc(C2=NC3(CCCCC3)N=C2SCC(=O)Nc2ccc3c(c2)OCCO3)cc1 ?
Jurkat NFkB inh: inactive; APP 5UTR inh: inactive; 697 NFkB inh: inactive; aSyn UTR inh: inactive; TAG inh: inactive; Hep lipid drop: 54; Hep lipid conf: 70; AML12 tox img: inactive; AML12 tox ATP: inactive

How did CCN(CC)C(=O)CC(c1ccc(OC)cc1)c1c(OC)cc(OC)c2ccc(=O)oc12 (stereo unspecified) do in these assays?
Jurkat NFkB inh: inactive; 697 NFkB inh: inactive; aSyn UTR inh: inactive; TAG inh: inactive; Hep lipid drop: 64; Hep lipid conf: inactive; AML12 tox img: inactive

Results for CCCOc1ccc(C(F)(F)F)cc1NC(=O)C1CC(=O)N(Cc2ccco2)C1 (stereo unspecified) ?
Jurkat NFkB inh: inactive; 697 NFkB inh: inactive; TAG inh: inactive

Results for CCN(CC(=O)Nc1c(F)cccc1F)C(=O)CSc1nnc(-c2ccco2)n1CC ?
Jurkat NFkB inh: inactive; 697 NFkB inh: inactive; aSyn UTR inh: inactive; TAG inh: inactive; Hep lipid drop: inactive

How did CC1CC(C)CN(C(=O)c2ccc3c(c2NCCO)C(=O)c2ccccc2C3=O)C1 (stereo unspecified) do in these assays?
Jurkat NFkB inh: inactive; APP 5UTR inh: inactive; 697 NFkB inh: inactive; aSyn UTR inh: inactive; TAG inh: 127; Hep lipid drop: 91; Hep lipid conf: 115; AML12 tox img: inactive; AML12 tox ATP: inactive

What do the screens show for `CC(=O)c1c(C)oc2c1C(=O)c1ccccc1C2=O`?
APP 5UTR inh: inactive; aSyn UTR inh: inactive; Hep lipid drop: inactive

Results for CCOc1ccc(CN(C)C(=O)NNC(=O)c2ccc(C)cc2)cc1OC ?
Jurkat NFkB inh: inactive; 697 NFkB inh: inactive; aSyn UTR inh: inactive; Hep lipid drop: 88; Hep lipid conf: 80; AML12 tox img: inactive; AML12 tox ATP: inactive

Results for Cc1cccc(C(=O)Oc2c(Br)cc(Br)cc2/C=N/NC(=O)c2ccncc2)c1 ?
Jurkat NFkB inh: inactive; 697 NFkB inh: inactive; aSyn UTR inh: inactive; Hep lipid drop: inactive

What do the screens show for `COCCCN=C1NN=C(c2cc(C)n(-c3ccccc3)c2C)CS1`?
Jurkat NFkB inh: inactive; APP 5UTR inh: inactive; 697 NFkB inh: inactive; aSyn UTR inh: inactive; Hep lipid drop: inactive

What do the screens show for `O=C(COC(=O)C1CCC(N2C(=O)C3C4CCC(C4)C3C2=O)CC1)c1ccc(F)cc1` (stereo unspecified)?
Jurkat NFkB inh: inactive; 697 NFkB inh: inactive; aSyn UTR inh: inactive; Hep lipid drop: inactive

Results for O=[N+]([O-])c1sccc1CS(=O)(=O)c1ccccc1 ?
Jurkat NFkB inh: inactive; 697 NFkB inh: inactive; aSyn UTR inh: inactive; TAG inh: inactive; Hep lipid drop: 71; Hep lipid conf: inactive; AML12 tox img: inactive

Screening data as filed in PubChem BioAssay.
